Screening results (PubChem BioAssay)
In the library only some 1.9% were active in any assay of this set; here they are far more common.
Runt-SMMHC FRET – Runt domain-CBFb-SMMHC interaction inhibition. Q01196+Q13951. Cerulean-Runt/Venus-CBFb-SMMHC FRET ratio 530/480, 1 h. inhibition, % at 20 µM. hit rate 0.74% among 220,000. AID 1434;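 active = mean inhibition across duplicate retests at 20 µM reaching about 50%, limit read from the data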;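 also: 0% = DMSO wells and 100% = wells with excess untagged CBFb-SMMHC; inhibitors lower the FRET ratio by blocking Runt binding to CBFb-SMMHC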
Target sequence (Q01196 whole entry, looked up, the tested form may be a part): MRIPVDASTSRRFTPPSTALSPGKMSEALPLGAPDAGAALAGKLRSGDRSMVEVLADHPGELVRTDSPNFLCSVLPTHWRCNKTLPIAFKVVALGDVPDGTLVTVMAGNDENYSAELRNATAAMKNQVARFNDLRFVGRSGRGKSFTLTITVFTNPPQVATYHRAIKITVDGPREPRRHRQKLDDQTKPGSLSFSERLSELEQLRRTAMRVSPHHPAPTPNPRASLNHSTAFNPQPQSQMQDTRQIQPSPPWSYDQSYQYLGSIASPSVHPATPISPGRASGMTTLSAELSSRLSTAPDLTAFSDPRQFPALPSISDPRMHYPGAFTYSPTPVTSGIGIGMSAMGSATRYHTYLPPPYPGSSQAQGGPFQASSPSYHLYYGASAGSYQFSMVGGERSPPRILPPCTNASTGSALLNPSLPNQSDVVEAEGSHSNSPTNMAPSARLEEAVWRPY
Target sequence (Q13951 whole entry, looked up, the tested form may be a part): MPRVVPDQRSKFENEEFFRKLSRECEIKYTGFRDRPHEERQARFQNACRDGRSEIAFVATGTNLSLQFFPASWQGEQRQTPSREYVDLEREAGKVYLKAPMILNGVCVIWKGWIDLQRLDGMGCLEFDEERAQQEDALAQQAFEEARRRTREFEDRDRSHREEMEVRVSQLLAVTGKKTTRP
Runt-CBFb FRET – inhibitors of human RUNX1 Runt domain binding to CBFb. Q01196+Q13951. Cerulean-Runt/Venus-CBFb FRET ratio 530/480, 1 h. inhibition, % at 20 µM. hit rate 0.46% among 220,000. AID 1496;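 active = inhibition over about 50% at 20 µM in the single-dose screen, limit read from the data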;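 also: 0% = DMSO wells and 100% = excess unlabeled CBFb competitor control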
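Assay system: Cerulean-Runt domain / Medium: Tris 50 mM pH 7.5, KCl, K2SO4, 0.01% BSA / Timing: protein complex preformed 1 h, compound exposure 1 h, room temperature, dark / Measured by: FRET, excitation 422 nm, emission at 530 and 480 nm / Evaluation: loss of energy transfer signal / Control set: 5 µM unlabeled CBFb as full-inhibition high control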
RanGTP-Imp inh – inhibitors of RanGTP-importin-beta interaction, primary screen, biochemical, FRET, CFP-Ran, YFP-importin-beta, homogeneous; cell-free CFP-Ran/YFP-importin-beta FRET ratio; inhibition, % (no concentration beside the values); hit rate 1.1% among 300,000;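 active = more than half of the replicate wells show a fall in the fluorescence ratio signal beyond about 16%, limit read from the data, passing the limit was not always enough; inconclusive = exactly half of the replicate wells pass the set limit; inactive = fewer than half of replicates pass the limit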;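 also: 0% = DMSO wells and 100% = Ran loaded with GDP instead of GTP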
Hck-Nef inh – blocks Nef-activated human Hck kinase; inhibition, % at 20 µM; P08631; Recombinant Hck-YEEI plus Nef, Z-Lyte FRET kinase assay; hit rate 0.68% among 220,000;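 active = Hck-Nef kinase inhibition above about 50%, limit read from the data; inactive = inhibition below that limit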;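 also: 0% = DMSO with Hck plus Nef and 100% = Hck alone without Nef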
Numbers without * were called inactive; ? = inconclusive; . = no result given.

SMILES	Runt-SMMHC FRET	Runt-CBFb FRET	RanGTP-Imp inh	Hck-Nef inh
Cc1cccn2c(=O)c3cc(C(=O)NCCN4CCOCC4)c(=N)n(CCCN4CCOCC4)c3nc12	.	.	131*	.
Cc1csc(NC(=O)c2cc3c(s2)-c2ccccc2OC3)n1	-12	2	49*	28
CCC1C/C(=C\c2cc(OC)c(OC)cc2OC)C(=O)/C(=C/c2cc(OC)c(OC)cc2OC)C1 (stereo unspecified)	.	.	-70	.
COc1cc2ccccc2cc1C(=O)Nc1sc2c(c1C(N)=O)CCN(C(C)C)C2	.	.	47*	.
CCOc1cc(C2C(C(=O)OC)=CN(Cc3ccc(Cl)cc3)C=C2C(=O)OC)ccc1O	.	.	6	.
O=c1onc(-c2ccc(Cl)cc2Cl)n1-c1cccnc1	0	-2	0	5
Cc1cccc(C)c1N(CC(=O)N1CCCC1)S(C)(=O)=O	.	.	-4	.
Cc1c(Cl)c(=O)oc2cc(OC(C)C)ccc12	1	-1	3	4
COc1ccc(CC(=O)Nc2nn(C)c3nc4c(C)cccc4cc23)cc1	72*	11	6	19
C#CCOCCOCCOCCNc1nc(N2CCOCC2)nc(N2CCN(C(=O)[C@H](CCC(=O)O)n3cc(C(N)[C@H](C)CC)nn3)CC2)n1 (stereo partly specified)	0	3	0	-16
CCN(CC)CCCC(C)Nc1c2ccc(Cl)cc2nc2ccc(OC)cc12 (stereo unspecified)	85*	12	.	.
Cc1sc2nc(-c3cccs3)oc(=O)c2c1C	.	.	32*	.
CC(=O)Nc1ccc(-c2ccc(NC(C)=O)cc2)cc1	-2	0	-3	21
Cc1cc(=O)oc2cc(OCCCN3C(=O)c4ccccc4C3=O)ccc12	8	-2	-2	9
CCCNC(=O)Cn1sc2nc(C)cc(C)c2c1=O	60*	14	-4	-43
COc1ccc(NC(=O)Nc2ccccn2)cc1OC	-4	-1	27*	21
O=C(CCC1CCCCC1)Nc1cccc(C(=O)Nc2ccc(C(=O)O)cc2)c1	.	.	3	.
COc1ccc(-c2ccc(CCC(=O)O)n2CC2CCCO2)cc1 (stereo unspecified)	75*	32	?	15
O=C(Cn1c(CCCO)nc2ccccc21)Nc1ccccc1-c1ccccc1	.	.	2	.
CC(=O)N1c2ccc(S(=O)(=O)N3CCCC3)cc2CC1C(=O)NCc1ccccc1F (stereo unspecified)	.	.	2	.
N#C/C(=C\c1cn(CC(=O)O)c2ccccc12)C(=O)NCc1ccccc1	.	.	5	.
O=C(NCc1ccccc1F)c1ccc2c(c1)OCO2	1	1	16*	-1
CCc1ccc(CN(C)C(=O)CCc2nnc(COc3ccccc3)o2)cc1	0	-5	?	18
O=C1OC(c2ccc(Br)cc2)=N/C1=C\c1ccco1	-1	2	4	7
N#CC1=C(N)SC(N)=C(C#N)C1c1ccc(C(F)(F)F)cc1	41	38	24*	2
SMILES	Runt-SMMHC FRET	Runt-CBFb FRET	RanGTP-Imp inh	Hck-Nef inh
O=C(NCCN1CCOCC1)c1cc(-c2ccc(F)cc2)nc2ccccc12	.	.	3	.
Cc1cccn2c(=O)c3cc(C#N)c(=NC(=O)c4ccccc4)n(Cc4ccco4)c3nc12	.	.	110*	.
Cc1cc(NS(=O)(=O)c2ccc(NC(=O)c3cc4c(=O)n5ccccc5nc4s3)cc2)nc(C)n1	74*	33	7	19
CC(C)NC(=O)C1CCN(C2CCN(Cc3ccc4cccc(F)c4n3)CC2)CC1	-2	-2	9	-10
COc1ccc(-c2cc(C(=O)OCC(=O)Nc3cc(C)on3)c3ccccc3n2)cc1OC	-21	4	90*	1
OCCNc1cc(Cl)ncn1	-3	1	?	26
CSCC[C@H](NC(=O)Cc1ccc(Cl)cc1)C(=O)N1CCC2(CC1)NCCc1[nH]cnc12	.	.	-2	.
COc1ccc(Cn2c(O)c(/C=N/NC(=O)c3cccnc3)c3ccccc3c2=O)cc1	86*	21	10	-12
CC1(C)Cc2c(C#N)c(SCC(=O)c3ccccc3)nc(N3CCOCC3)c2CS1	-2	10	2	-1
Cc1ccc(NC(=O)CCC(=O)N/N=C/c2coc3ccc(F)cc3c2=O)cc1	.	.	1	.
Cc1ccc(N=C2NC(=O)/C(=C\c3ccsc3)S2)c(C)c1	3	-3	8	26
Cc1ccc2nc(NCC(N)=O)nc(-c3ccccc3)c2c1	47	24	20*	-17
CCOc1ccc2nc(NCCCNS(=O)(=O)c3ccc(F)cc3)c(C#N)cc2c1	.	.	132*	-10
COc1ccc(C(=O)c2sc3nc(-c4ccc(OC)cc4)ccc3c2N)cc1	-3	-6	23*	0
CCc1noc(C)c1C(=O)NC1CC(C)(C)Cc2c1cnn2-c1ccccc1 (stereo unspecified)	.	.	-3	.
CCOC(=O)c1c(NC(=S)NCc2ccccc2)sc2c1CCN(C(=O)OCC)C2	-2	1	4	-26
CCc1ccccc1NC(=O)/C(C#N)=C\c1ccc(Sc2ccccc2)o1	-28	-6	16*	2
O=C(c1ncc[nH]1)c1cccs1	2	0	-2	-2
Cc1ccc(NC(=O)C2CCN(S(=O)(=O)c3c(C)nn(C)c3C)CC2)c(Cl)c1	.	.	0	.
CCn1c(C)c(C)c2cc(C(=O)NCCCN3CCCCC3C)ccc21 (stereo unspecified)	.	.	-3	.
Cc1ccc(-n2c(=O)c3cc4c(=O)n(-c5ccc(C)c(C)c5)c(=O)c4c(C(=O)c4ccc(C(=O)O)cc4)c3c2=O)cc1C	-42	32	2	92*
CCOc1ccc(C(=O)C2CCN(C(=O)c3ccccc3C(=O)O)CC2)cc1	0	-1	4	1
COc1ccc(CNS(=O)(=O)CCNC(=O)c2ccc3c(c2)OCO3)cc1	.	.	2	.
CCOC(=O)Cn1cnc2c(nnn2-c2ccc(F)cc2)c1=O	.	.	6	.
COc1ccc(C(=O)NC(=S)N2CC(C)OC(C)C2)cc1OC (stereo unspecified)	-7	2	2	7
SMILES	Runt-SMMHC FRET	Runt-CBFb FRET	RanGTP-Imp inh	Hck-Nef inh
COc1cc2[nH]c(Cl)c([N+](=O)[O-])c2cc1OC	36	4	19*	22
CN(C)c1oc(-c2ccccc2)nc1C#N	0	-2	-1	5
Nc1c2ccccc2nc2ccccc12	82*	10	175*	93*
Cc1ncc(CO)c(/C=N/NC(=S)Nc2ccc(Cl)c(Cl)c2)c1O	10	11	5	8
Cc1ccc(-c2cc3nc(C)cc(NCc4ccco4)n3n2)cc1	14	5	38*	3
Cc1c(/C(O)=C2/C(=O)C(=O)N(CCN3CCOCC3)C2c2ccccn2)cnn1-c1ccccc1 (stereo unspecified)	18	12	35*	-18
COc1ccc(C(=O)/C=C/Nc2ccc(S(=O)(=O)Nc3nc(C)cc(C)n3)cc2)c(OC)c1	81*	38	0	44
O=C(N/N=C/c1sc(N2CCOCC2)nc1-c1ccccc1)c1ccccc1Cl	4	3	30*	-2
CCOC(=O)c1c(N)n(CC(C)NC(=O)C2CC2)c2nc3ccccc3nc12 (stereo unspecified)	163*	74*	.	43
